Screening data as filed in PubChem.
OX1R antag-1: antagonists of human orexin 1 receptor (OX1R). Orexin/Hypocretin receptor type 1 (Homo sapiens), O43613. OX1R-expressing cells, FRET antagonist read-out. inhibition, % at 6.6 µM. 1.8% of 330,000 active; in the data active means inhibition mostly above about 38%, no sharp cut-off; inactive means mostly below about 40%;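 further: 0% = agonist challenge alone and 100% = reference antagonist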
Target sequence (O43613 whole entry, looked up): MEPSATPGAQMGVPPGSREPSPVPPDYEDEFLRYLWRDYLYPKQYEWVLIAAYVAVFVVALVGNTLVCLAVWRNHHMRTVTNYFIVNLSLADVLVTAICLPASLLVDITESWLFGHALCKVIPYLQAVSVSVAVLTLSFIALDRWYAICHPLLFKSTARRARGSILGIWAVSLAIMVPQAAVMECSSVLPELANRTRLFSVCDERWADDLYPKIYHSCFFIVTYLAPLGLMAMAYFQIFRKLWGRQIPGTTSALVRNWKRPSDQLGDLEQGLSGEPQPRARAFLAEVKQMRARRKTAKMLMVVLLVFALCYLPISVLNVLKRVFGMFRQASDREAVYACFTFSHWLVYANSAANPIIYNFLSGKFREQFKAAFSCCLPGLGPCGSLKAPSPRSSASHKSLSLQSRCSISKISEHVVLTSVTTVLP
TAAR1 antag: human TAAR1 antagonists, primary screen, Fluo-8 calcium fluorescence, CHO RD-HGA16 cells. Trace amine-associated receptor 1 (Homo sapiens), Q96RJ0. antagonist. inhibition, % at 3 µM. 1.5% of 360,000 active;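 active means inhibition above a per-plate cutoff, the mean inhibition of test compounds on that plate plus 3 SD, cut at about 49% in these data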;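 further: 0% = DMSO plus EC80 beta-PEA response and 100% = DMSO alone without agonist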
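Test system – hTAAR1-expressing CHO RD-HGA16 cells, Gα16-coupled · Reagent – β-PEA at EC80 concentration, post-compound challenge · Compound dosing – 3 µM, single point · Timing – 140 s kinetic read after compound, 140 s after agonist · Detection – Fluo-8 intracellular calcium dye fluorescence, real-time kinetic reads · Control set – DMSO and EC80 PEA controls · Repeats – n of 1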
GPR7 antag: GPR7 receptor antagonists, primary screen, cell-based, fluorescence, single concentration; inhibition, % at 4.4 µM; AID 1861, 2009; Neuropeptides B/W receptor type 1 (Homo sapiens), P48145; GPR7-expressing cells, fluorescence antagonist assay; 1.1% of 290,000 active; in the data active means inhibition above about 16%, passing the limit was not always enough;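 further: cells stimulated with the agonist NPW; 0% = agonist with vehicle and 100% = vehicle without agonist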
CHO parental Ca: ATP-evoked calcium signal inhibitors, parental CHO, primary screen, counter-screen for OX1R antagonist project, cell-based, fluorescence, Fluo-8 calcium dye; parental CHO-K1, ATP-induced calcium, Fluo-8 fluorescence; inhibition, % at 5.6 µM; 0.63% of 330,000 active;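 active means inhibition above that plate's mean sample inhibition plus 3 SD, cut at about 26% in these data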;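 further: 0% = ATP-challenged DMSO wells and 100% = DMSO wells without ATP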
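Material: Parental CHO cells | Reagent: ATP | Compound dosing: Single nominal dose of 5.6 µM per compound | Detection: Intracellular calcium via Fluo-8 no-wash fluorescent dye | Read-out: % inhibition of ATP-induced calcium mobilization | Benchmarks: Low control ATP plus DMSO, high control DMSO only | Replicates: Singlicate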
TAAR1 ag: human TAAR1 agonists, primary screen, Fluo-8 calcium fluorescence, CHO RD-HGA16 cells; Trace amine-associated receptor 1 (Homo sapiens), Q96RJ0; vehicle wells 0%, saturating PEA agonist 100%; activation, % at 3 µM; 0.99% of 360,000 active; AID 624467, 2012;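 active means activation above the mean activation of all test compounds in the run plus 3 SD, cut at about 38% in these data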
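test system = CHO RD-HGA16 cells carrying human TAAR1 plus Gα16 | schedule = 17-24 h seeding, 75 min 37 °C dye, 30 min RT | compound dosing = 3 µM single concentration | control set = DMSO and PEA EC100 | replicates = n 1 | signal = Fluo-8 fluorescence, 5 s baseline then 140 s kinetic read | measure = percent activation vs PEA EC100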
OX1R antag-2: OX1R (HCRTR1) antagonists, primary screen, fluorescence, CHO/OX1R cells, Fluo-8 calcium, orexin A; Orexin/Hypocretin receptor type 1 (Homo sapiens), O43613; Fluo-8 calcium fluorescence; inhibition, % at 5 µM; 0.43% of 330,000 active; AID 434989, 2010;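 active means inhibition above its plate's threshold, mean inhibition of all tested compounds on the plate plus 3 SD, cut at about 37% in these data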;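 further: 0% = orexin A challenge wells and 100% = SB-334867-A antagonist wells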
TAAR1 ag conf: human TAAR1 agonists, retest of hits, confirmation, Fluo-8 calcium fluorescence, CHO RD-HGA16 cells; shares compounds with TAAR1 ag; scaled: DMSO 0%, maximal phenethylamine 100%; activation, % at 3 µM; 82% of 2,400 active;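 active means activation above a cutoff set at the run's mean compound activation plus 3 SD, cut at about 39% in these data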
Ga16 nonsel ag: nonselective calcium mobilization agonists, CHO-Ga16 cells, counter-screen for hTAAR1 agonist project, cell-based, fluorescence, CHO-Ga16 parental line; shares compounds with TAAR1 ag; Fluo-8 calcium fluorescence; normalized to maximal ATP response, DMSO zero; activation, % at 3 µM; 50% of 2,400 active; AID 651787, 2012;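 active means activation above the run cutoff, the mean activation over all tested wells plus 3 SD, cut at about 12% in these data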;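 further: 0% = DMSO wells and 100% = maximal ATP response on the peak over basal ratio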
TAAR1 desens: TAAR1 desensitization by agonist hits, confirmation, counter-screen for TAAR1 agonist project, cell-based, fluorescence, tachyphylaxis | inhibition, % at 3 µM | 46% of 2,400 active | CHO RD-HGA16 hTAAR1, Fluo-8 calcium, beta-PEA response inhibition | shares compounds with TAAR1 ag;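 active means inhibition above the run cutoff, the mean inhibition of all test compounds plus 3 SD, cut at about 49% in these data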;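 further: beta-PEA stimulus applied at its EC80; loss of beta-PEA calcium signal after compound pretreatment read as receptor desensitization; 0% = DMSO with beta-PEA at EC80 and 100% = DMSO alone without agonist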
Ga16 antag count: inhibition of ATP-evoked calcium response in CHO-Ga16 cells, counter-screen for TAAR1 agonist project, cell-based, fluorescence; CHO-Ga16 ATP-induced calcium, Fluo-8 fluorescence; inhibition, % at 3 µM; shares compounds with TAAR1 ag; 39% of 2,400 active;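 active means inhibition above the plate's mean compound inhibition plus 3 SD, computed per plate, cut at about 22% in these data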;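 further: 0% = EC80 ATP with DMSO and 100% = DMSO wells without ATP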
* marks the source's active call; other numbers are inactive results; . = no result shown. Hits are enriched below; roughly 4.5% of the tested compounds scored in any of these assays.

SMILES	OX1R antag-1	TAAR1 antag	GPR7 antag	CHO parental Ca	TAAR1 ag	OX1R antag-2	TAAR1 ag conf	Ga16 nonsel ag	TAAR1 desens	Ga16 antag count
COc1ccc(CN2C(=O)c3ccccc3C2C(=O)NCCc2ccccc2)c(OC)c1 (stereo not drawn)	14	-5	-7	-14	1	-32	.	.	.	.
Cc1cc(OCC(O)CNC(C)c2ccccc2)ccc1C(C)C (stereo not drawn)	4	30	12	9	63*	-5	71*	32*	54*	32*
Cc1nc2ccc(NC(=O)C3CCN(S(=O)(=O)c4cccs4)CC3)cc2s1	16	-5	10	-6	41*	-16	8	12*	12	13
CCCCn1nnnc1C(c1ccccc1)N1CCN(c2ccccn2)CC1 (stereo not drawn)	.	6	.	.	1	.	.	.	.	.
Clc1ccc(-c2ccc(C=Nc3ccc(N4CCOCC4)cc3)o2)cc1	32	-2	-9	-10	54*	-9	27	15*	16	18
CC(Sc1ccc(Cl)cc1)C(=O)Nc1ccc(S(=O)(=O)N2CCOCC2)cc1 (stereo not drawn)	14	50*	25	8	92*	6	90*	48*	73*	39*
CCOc1ccc(NS(=O)(=O)c2ccc(C(=O)NCC(c3cccs3)N3CCOCC3)cc2)cc1 (stereo not drawn)	-6	83*	.	1	126*	1	106*	68*	78*	51*
CN(C)S(=O)(=O)c1ccc(-c2ccccc2)cc1	2	5	3	1	28	7	.	.	.	.
C[C@@H]1C=CCCO[C@]12C(=O)N(Cc1ccccc1C(F)(F)F)c1ccccc12	.	-12	.	.	0	.	.	.	.	.
O=C(CCN1CCc2ccccc2C(c2ccccc2)C1)c1ccc2c(c1)OCCO2 (stereo not drawn)	24	52*	-3	-23	73*	-30	75*	1	77*	12
COC(=O)C1=C(C)N(Cc2cccc(C(F)(F)F)c2)C(=NCc2cc(OC)c(OC)c(OC)c2)NC1c1ccccc1 (stereo not drawn)	.	7	.	.	44*	.	13	11	15	21
Cc1ccc(-n2nc3c(=O)n(CC(=O)NCCc4ccccc4C)nc(C)c3c2C)cc1	14	.	9	-14	.	-22	.	2	.	7
C=CCN1C(=O)c2n[nH]c(C(C)C)c2C1c1ccc2c(c1)OCO2 (stereo not drawn)	.	-18	.	.	0	.	.	.	.	.
COc1ccc2c(Cl)c(C(=O)N/N=C/c3ccncc3)sc2c1	21	49*	-2	5	72*	-21	5	3	16	6
CCCCN(C)C(=O)c1nc2ccccn2c1CN1CCN(c2ncccn2)CC1	1	7	-12	-16	1	-7	.	.	.	.
CCCOC(=O)c1ccc2c(c1)C(=O)N(c1ccccc1)C2=O	10	53*	2	-5	68*	-8	15	6	24	19
CCC(=O)n1nc(-c2ccc(Cl)cc2)nc1SC	18	-28	4	-3	44*	0	44*	1	5	-11
COCCCNCCCCOc1c(Cl)cc(C)cc1Br	2	32	-4	-9	59*	-29	92*	22*	77*	8
COC(=O)c1ccc(CNC(=O)COC(=O)c2cc(Cl)ccc2O)cc1	1	70*	.	-25	62*	-13	21	5	19	17
O=C1CCC[C@@H]2Cc3nc4cc5c(cc4cc3[C@@H]3CCN1[C@H]23)OCO5	.	3	.	.	15	.	.	.	.	.
CCOC(=O)CSc1nc2c(sc(=S)n2-c2ccccc2OC)c(=O)n1Cc1ccco1	21	10	20	3	6	-21	.	.	.	.
Cc1ccc(C(=O)N2CCC[C@@H]2C(=O)N2CCC[C@H]2C(=O)NCc2ccccc2)cc1C	.	-9	.	.	0	.	.	.	.	.
O=C(COc1ccc(S(=O)(=O)Nc2ccc(Cl)cc2)cc1)N1CCOCC1	-1	30	13	4	57*	14	56*	31*	15	16
CN(CCc1ccccc1)Cc1nc(-c2cnccn2)no1	7	-11	-9	-8	53*	-21	34	1	13	11
COC(=O)C1=C(C)N(Cc2ccc(C(F)(F)F)cc2)C(=NCc2ccccc2)NC1c1cccc(F)c1 (stereo not drawn)	.	66*	.	.	40*	.	30	18*	48	39*
SMILES	OX1R antag-1	TAAR1 antag	GPR7 antag	CHO parental Ca	TAAR1 ag	OX1R antag-2	TAAR1 ag conf	Ga16 nonsel ag	TAAR1 desens	Ga16 antag count
Cc1ccccc1NC(=S)N(C)CCc1ccccn1	7	7	-2	-8	58*	-7	61*	2	15	8
CCOC(=O)c1ccc(NC(=S)N2CCSC2c2ccc(OC)cc2)cc1 (stereo not drawn)	7	72*	2	-5	93*	-17	83*	37*	67*	44*
O=C(Nc1cccc(NC(=O)c2ccc(F)cc2)c1)c1ccc(F)cc1	-9	31	-12	-4	47*	-16	2	2	0	4
CC1C(=O)N2CCCc3cc(S(=O)(=O)NCCc4ccccc4)cc1c32 (stereo not drawn)	18	-4	-5	-19	52*	-9	67*	7	25	17
COc1ccc(OC)c(CCNC(=O)c2ccccc2NC(=O)C2=C(C)OCCS2)c1	19	8	-5	-20	0	-27	.	.	.	.
O=C(N/N=C/c1ccc(O)c(O)c1)N/N=C/c1ccc(O)c(O)c1	.	27	0	.	98*	.	83*	-1	73*	1
CCC(CC)C(=O)N(C)c1c(C)nc2c(OCCOc3ccc(F)cc3)cccn12	.	-31	.	.	2	.	.	.	.	.
CC(C)(c1ccccc1)c1ccc(OCCCNCCO)cc1	3	0	7	8	53*	6	85*	41*	44	16
